Bioassay records as filed in PubChem BioAssay.
aDG glyco act – alpha-DG glycosylation activation. Pro5-aDG cells, alpha-DG glycosylation AlphaScreen (IIH6); 0% Pro5, 100% B10-LARGE cell signal. activation, % at 10 µM. 0.22% of 360,000 active. AID 624168;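 active = activation of at least 8% versus controls, or a plate z-score of at least 8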;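 note: Pro5 are CHO cells carrying HIG-tagged alpha-DG that lacks glycosylation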
V-ATPase pH – alters yeast V-ATPase proton transport. S. cerevisiae, pHLuorin cytosolic pH fluorescence. 0.37% of 350,000 active. response, % at 10 µM; in the data active = response mostly above about 7.3%, no sharp cut-off; inactive = mostly below about 5.4%; note: actives read high
ADAM17 inh – inhibits human ADAM17 | inhibition, % at 6.95 µM | P78536 | 0.83% of 370,000 active | recombinant ADAM17, EDANS/DABCYL FRET peptide cleavage;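 active = inhibition above the mean of compounds lying between control limits plus 3 SD, set per campaign, cut at about 8.5% in these data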
Target sequence (P78536 215-824 limits assumed): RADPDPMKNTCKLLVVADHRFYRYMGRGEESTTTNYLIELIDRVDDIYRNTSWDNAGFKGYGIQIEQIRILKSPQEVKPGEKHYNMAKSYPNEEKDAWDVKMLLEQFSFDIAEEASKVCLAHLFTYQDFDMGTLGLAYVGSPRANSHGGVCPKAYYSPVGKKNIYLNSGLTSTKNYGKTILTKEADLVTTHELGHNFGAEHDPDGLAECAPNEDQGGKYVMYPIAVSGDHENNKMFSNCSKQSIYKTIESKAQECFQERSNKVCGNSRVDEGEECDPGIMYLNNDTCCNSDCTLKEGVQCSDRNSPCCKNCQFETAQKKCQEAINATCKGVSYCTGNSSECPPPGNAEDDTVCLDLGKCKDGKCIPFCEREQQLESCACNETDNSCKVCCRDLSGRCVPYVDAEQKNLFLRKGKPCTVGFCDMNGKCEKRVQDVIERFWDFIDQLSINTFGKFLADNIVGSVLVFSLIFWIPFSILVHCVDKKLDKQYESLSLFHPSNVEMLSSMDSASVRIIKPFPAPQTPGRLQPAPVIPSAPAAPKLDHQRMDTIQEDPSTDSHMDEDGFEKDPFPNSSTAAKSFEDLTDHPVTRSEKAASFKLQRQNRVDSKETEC
MPTP inh – permeability transition pore inhibition; 1.4% of 360,000 active; inhibition, % at 10 µM; AID 602449; isolated mouse mitochondria, Ca2+ swelling absorbance, 30 min;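 active = inhibition of 50% or more, scaled per plate between neutral and stimulator controls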
Lipid droplet – modulators of hepatic lipid droplet formation | AML12 mouse hepatocytes, oleate lipid droplets, BODIPY imaging | inhibition, % at 6.5 µM | 0.4% of 240,000 active;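 active = lipid droplet intensity inhibited by at least 50%, with more than 500 cells counted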
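System: AML12 hepatocytes (mouse). Probe or stimulus: oleic acid at 100 µM to induce lipid droplet formation. Times: overnight treatment with compound plus oleate. Detection: Image-based BODIPY and DAPI two-channel analysis. Evaluation: percent inhibition of filter-corrected integrated lipid droplet intensity per well.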
ADAM10 inh – inhibits human ADAM10 | O14672 | recombinant ADAM10, EDANS/DABCYL FRET peptide cleavage, 3 h | inhibition, % at 7 µM | 0.62% of 370,000 active;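 active = inhibition above a per-campaign cutoff equal to the mean of compounds falling between control-based bounds plus 3 SD, cut at about 20% in these data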
ADAM10 ctr – inhibits human ADAM10 in ADAM17 exosite counter-screen; shares compounds with ADAM17 inh; 47% of 2,900 active; AID 743256; recombinant ADAM10, EDANS/DABCYL FRET peptide cleavage, 3 h; inhibition, % at 6.95 µM;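 active = mean inhibition over the triplicate runs exceeds the activity threshold set in the earlier primary screen, cut at about 20% in these data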
ADAM17 confirm – confirmation of inhibitors of human ADAM17 | AID 743257 | recombinant ADAM17, EDANS/DABCYL QFRET peptide cleavage | 65% of 2,900 active | inhibition, % at 6.95 µM | shares compounds with ADAM17 inh;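 active = mean inhibition across replicates above the hit cutoff set in the primary screen, cut at about 8.5% in these data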
Numbers stand for hits; n = inactive; x = not tested or not shown; ! = not active in a repeat. This is a sample that favours compounds with a hit; in the whole collection about 3.1% have one here.

SMILES | aDG glyco act | V-ATPase pH | ADAM17 inh | MPTP inh | Lipid droplet | ADAM10 inh | ADAM10 ctr | ADAM17 confirm
Cc1cccc(NS(=O)(=O)c2ccc3c(c2)Cc2cc(S(=O)(=O)Nc4cccc(C)c4C)ccc2-3)c1C | n | n | 11 | n | n | n | n | 10
Cc1ccc([N+](=O)[O-])cc1NC(=O)Nc1ccc(S(N)(=O)=O)cc1 | n | n | n | n | n | n | x | x
CCc1cc2c(nc1CC)CCCN2S(=O)(=O)c1ccc(OC)cc1 | x | x | 11 | x | x | n | n | n
OC(COC(c1ccc(Cl)cc1)c1ccc(Cl)cc1)CN1CCN(c2ccccn2)CC1 (stereo unspecified) | n | n | 9.1 | n | n | n | 22.3 | 13.0
COC(=O)[C@H](C(C)C)N(CCc1cn(Cc2ccc(C)cc2)nn1)S(=O)(=O)c1ccccc1Br | x | x | 11 | x | x | n | 24 | 17
Cc1cc(N2CCN(C(=O)Oc3ccc(C(F)(F)F)cc3)CC2)c2ccccc2n1 | x | x | n | x | x | n | x | x
COc1ccc(S[C@]2(C(=O)N3CCN(c4ncccn4)CC3)CC(=O)N(c3ccc(OC)cc3)[C@@H]2c2ccc(OC)cc2)cc1 | x | x | n | x | x | n | x | x
Nc1nc(C23CC4CC(CC(Cl)(C4)C2)C3)cs1 | n | n | n | n | n | n | x | x
CCOC(=O)c1cc2c(c(-c3cccc(C#Cc4ccc(OC)c(OC)c4)c3)n1)[C@@H](CCO)N(S(=O)C(C)(C)C)C2 (stereo partly specified) | n | x | 8.8 | n | x | n | n | 10
COCCNC(=S)Nc1ccc(Cl)c(Cl)c1 | n | n | n | n | n | n | x | x
O=C(Nc1ccc(Cl)cc1)C1CCCN1S(=O)(=O)c1cccnc1 (stereo unspecified) | x | x | n | x | x | n | x | x
CCOC(=O)C1(Cc2ccccc2)CCN(Cc2cnn(CC)c2)CC1 | n | n | n | n | n | n | x | x
COC(=O)c1ccc2[nH]c(C3(O)CCCCC3)c(C)c2c1 | n | n | 11 | n | x | n | n | n
Cc1ccc(S(=O)(=O)Nc2cccnc2)cc1 | n | n | n | n | x | n | x | x
COc1nc(OC)nc(N2CCC(C(=O)NCc3ccccc3OC)CC2)n1 | x | x | n | x | x | n | x | x
Cc1ccc(Nc2ncnc3sc(C)c(C)c23)cc1C | n | n | 9.1 | n | n | n | n | n
CCCCc1ccc(N=N/C(C(=O)Nc2ccccc2OC)=C(/C)O)cc1 | n | n | n | n | n | n | x | x
COC(=O)CCC(=O)Nc1ccc(Cl)c(Cl)c1 | n | n | n | n | x | n | x | x
O=C(COc1ccccc1Br)NCCc1nc2ccccc2[nH]1 | n | n | 8.9 | n | n | n | n | n
Cc1nc(SCc2nc3ccc(Cl)cc3[nH]2)c2oc3ccccc3c2n1 | n | n | 9.8 | n | x | n | n | n
CCOc1ccc(CCN2C(=S)N([C@@H](Cc3ccc(O)cc3)CN3CCC[C@@H]3CN3C(=S)NC[C@@H]3Cc3ccccc3)C[C@@H]2Cc2ccc(O)cc2)cc1 | n | x | 12 | n | x | n | n | 8.8
CCc1ccc(NC(=O)c2ccc(C3SCC(=O)N3CCc3ccccc3)cc2)cc1 (stereo unspecified) | n | n | n | n | n | n | x | x
CC(C)(C)C1CCC(=O)C(C2(O)C(=O)Nc3ccccc32)C1 (stereo unspecified) | n | n | 12 | n | n | n | n | n
CC(=O)Nc1ccc(S(=O)(=O)NCC(=O)OCC(=O)NCc2ccc3c(c2)OCO3)cc1 | n | n | 9.6 | n | x | n | n | n
N[C@H](C(=O)N1CCC[C@@H]1C(=O)N1CCC2CCN(S(=O)(=O)c3ccccc3)CC21)c1ccccc1 (stereo partly specified) | x | x | n | x | x | n | x | x
COc1cc2cc(Br)cc(Br)c2nc1C | n | n | 10 | n | n | n | 21 | 13
